Results gathered from unrelated publications.
Each line is one published result; the experiments were not run side by side.
LDHA: L-lactate dehydrogenase A chain (LDHA, Homo sapiens, UniProt P00338)
Acetylcholinesterase: Acetylcholinesterase (Bos taurus, UniProt P23795)
Integrin alpha-V/beta-3: Integrin alpha-V/beta-3 (Homo sapiens, UniProt P05106+P06756)
MAOA: Amine oxidase [flavin-containing] A (MAOA, Homo sapiens, UniProt P21397)
PTPN1: Tyrosine-protein phosphatase non-receptor type 1 (PTPN1, Homo sapiens, UniProt P18031)

CCCCOc1ccc(C(=O)CCN2CCCCC2)cc1
IC50 (Histamine H2 receptor (HRH2, Homo sapiens, UniProt P25021); ligand displacement; radioligand): 3.13 µM

COc1cc(Nc2ncc(F)c(Nc3ccc4c(n3)NC(=O)C(C)(C)O4)n2)cc(OC)c1OC
IC50 (Fatty-acid amide hydrolase 1 (Faah, Rattus norvegicus, UniProt P97612); enzyme activity; inhibitor): 1.58 µM

NC(=O)c1cccc(-c2cc(OC(=O)NC3CCCCC3)ccc2O)c1
IC50 (Monoglyceride lipase (Rattus norvegicus, UniProt Q8R431); enzyme activity; inhibitor): > 100 µM

O=c1cc(-c2ccc(O)c(O)c2)oc2cc(O[C@@H]3O[C@H](CO)[C@@H](O)[C@H](O)[C@H]3O[C@@H]3O[C@H](CO)[C@@H](O)[C@H](O)[C@H]3O)cc(O)c12
IC50 (LDHA; enzyme activity; inhibitor; pH 7.4): 163 µM

CNC(=O)Oc1cccc2c1OC(C)(C)O2
IC50 (Acetylcholinesterase; enzyme activity; inhibitor; Ellman): 0.195 µM

CC[C@H](C)[C@@H]([C@@H](CC(=O)N1CCC[C@H]1[C@H](OC)[C@@H](C)C(=O)N[C@@H](Cc1ccccc1)C(=O)O)OC)N(C)C(=O)[C@@H](NC(=O)[C@H](C(C)C)N(C)C(=O)CCc1cn(CCOCCOCCOCCOCC(=O)NCc2ccc(CN3C(=O)[C@H]4CC(=O)N[C@H](C(=O)O)CC(=O)NCC(=O)N[C@@H](CCCNC(=N)N)C(=O)NC[C@H]3C(=O)N4)cc2)nn1)C(C)C
IC50 (Integrin alpha-V/beta-3; ligand displacement): 0.0107 µM

COc1ccc(/C=C/C(=O)N2CCN(Cc3ccccc3)CC2)cc1OC
IC50 (MAOA; enzyme activity; inhibitor; fluorescence): 63.2 µM

CC(=O)N[C@@H](CS)C(=O)O
IC50 (Angiotensin-converting enzyme 2 (ACE2, Homo sapiens, UniProt Q9BYF1); enzyme activity; inhibitor; fluorescence): 173 µM

NC(Cc1ccc(C(F)(F)[P-](F)(F)(F)(F)F)cc1)C(=O)O (centres unmarked)
IC50 (PTPN1; enzyme activity; inhibitor): 122 µM

CC(C)(C)OC(=O)N1CCN(C(=O)C(=O)CC(=O)c2cccc(OCc3ccccc3)c2)CC1
IC50 (PTPN1; enzyme activity; inhibitor; absorbance; pH 7): 39.5 µM

CNC(=O)C(Cc1ccc(C(F)(F)[P-](F)(F)(F)(F)F)cc1)NC(C)=O (centres unmarked)
IC50 (PTPN1; enzyme activity; inhibitor): 872 µM

CCCc1c(C2CCCCN2CCN2CCOCC2)[nH]c2cc(OC(F)(F)F)ccc12 (centres unmarked)
IC50 (Plasma membrane ATPase 1 (PMA1, Saccharomyces cerevisiae, UniProt P05030); ATPase activity; inhibitor): 26.9 µM

CC[C@H](C)[C@@H]([C@@H](CC(=O)N1CCC[C@H]1[C@H](OC)[C@@H](C)C(=O)N[C@@H](Cc1ccccc1)C(=O)O)OC)N(C)C(=O)[C@@H](NC(=O)[C@H](C(C)C)N(C)C(=O)OCc1ccc(NC(=O)[C@H](C)NC(=O)[C@@H](NC(=O)CCc2cn(CCOCCOCCOCCOCC(=O)NCc3ccc(CN4C(=O)[C@H]5CC(=O)N[C@H](C(=O)O)CC(=O)NCC(=O)N[C@@H](CCCNC(=N)N)C(=O)NC[C@H]4C(=O)N5)cc3)nn2)C(C)C)cc1)C(C)C
IC50 (Integrin alpha-V/beta-3; ligand displacement): 0.0439 µM

COc1c(O[C@@H]2O[C@H](CO)[C@@H](O)[C@H](O)[C@H]2O[C@@H]2O[C@H](CO)[C@@H](O)[C@H](O)[C@H]2O)cc2oc(-c3ccc(O)cc3)cc(=O)c2c1O
IC50 (LDHA; enzyme activity; inhibitor; pH 7.4): > 500 µM

CC[n+]1c(-c2ccccc2)c2cc(N)ccc2c2ccc(N)cc21
IC50 (Acetylcholinesterase; enzyme activity; inhibitor; Ellman): 32.3 µM

O=c1c2ccccc2[se]n1-c1ccccc1
IC50 (Glutathione reductase, mitochondrial (GSR, Homo sapiens, UniProt P00390); enzyme activity; inhibitor; absorbance): 21.5 µM

C#CCN(C)c1nc(NCCCCC2CCN(Cc3ccccc3)CC2)c(C#N)c(-c2ccccc2)c1C#N
IC50 (MAOA; enzyme activity; inhibitor; fluorescence): 11.6 µM

CCCCc1ccc(NS(=O)(=O)c2ccc3c4c(cccc24)C(=O)N3)cc1
IC50 (PTPN1; enzyme activity; inhibitor): 59.4 µM

CCOP(=O)(OCC)Oc1ccc2c(C)c(Cl)c(=O)oc2c1
IC50 (Acetylcholinesterase; enzyme activity; inhibitor; Ellman): 1.04 µM

Nc1c(S(=O)(=O)O)cc(Nc2ccc(Nc3nc(Cl)nc(Nc4cccc(S(=O)(=O)O)c4)n3)c(S(=O)(=O)O)c2)c2c1C(=O)c1ccccc1C2=O
IC50 (P2X purinoceptor 4 (P2RX4, Homo sapiens, UniProt Q99571); calcium signal; antagonist): 3.49 µM
